ZTA counter: counter-screen for EBNA-1 inhibitors: inhibitors of Epstein-Barr virus ZTA; P03206; ZTA-DNA binding, fluorescence polarization; inhibition, % at 11 µM; 320,000 compounds, 0.15% hits; AID 2234; in the data active means inhibition above about 33%
Target sequence (P03206 whole entry, looked up): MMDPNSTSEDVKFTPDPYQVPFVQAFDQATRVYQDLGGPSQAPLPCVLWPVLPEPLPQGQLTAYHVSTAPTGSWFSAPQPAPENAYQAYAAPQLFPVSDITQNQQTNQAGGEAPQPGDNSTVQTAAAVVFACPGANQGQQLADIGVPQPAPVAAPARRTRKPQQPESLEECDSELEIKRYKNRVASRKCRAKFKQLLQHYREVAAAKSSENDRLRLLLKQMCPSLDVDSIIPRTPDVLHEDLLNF
EBNA-1 inhibitor: blocks EBNA-1 binding to DNA; EBNA-1 DNA binding, fluorescence polarization; inhibition, % at 14.8 µM; 300,000 compounds, 0.34% hits; AID 1950; in the data active means inhibition above about 28%
NS3 helicase inh: inhibitors of Hepatitis C virus NS3 helicase. NS3 helicase DNA unwinding, Cy5 molecular beacon fluorescence. inhibition, % at 10.9 µM. 290,000 compounds, 0.56% hits. AID 1800;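 active means inhibition above the mean of all tested compounds plus 3 SD, set per campaign, cut at about 35% in these data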
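Assay system – hepatitis C virus NS3 helicase domain fragment enzyme · Buffer or medium – MOPS pH 6.5, MgCl2, DTT, Tween20, BSA · Reagent – Cy5/quencher beacon DNA duplex and ATP to start · Compound – single 10.9 µM dose · Timing – 1 h at 25 °C · Technique – Cy5 beacon fluorescence read at start and 1 h · Measure – % inhibition of unwinding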
Fh CTSL1 inh: counter-screen for PFM18AAP inhibitors: inhibitors of F. hepatica cathepsin L1; recombinant F. hepatica cathepsin L1, Z-Leu-Arg-MCA fluorescence; inhibition, % at 5.96 µM; 300,000 compounds, 0.49% hits;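 active means inhibition above the mean of all tested compounds plus 3 SD, set per screening campaign, cut at about 17% in these data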
NS3 hel confirm: confirmation of Hepatitis C virus NS3 helicase inhibitors | shares compounds with NS3 helicase inh | NS3 helicase DNA unwinding, Cy5 molecular beacon fluorescence | inhibition, % at 10.9 µM | 1,600 compounds, 31% hits | AID 1943;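 active means inhibition above the mean of all tested compounds plus 3 SD, cutoff set per campaign, cut at about 36% in these data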
DNA FID counter: displaces DNA intercalator in HCV helicase counter-screen; shares compounds with NS3 helicase inh; 1,600 compounds, 4% hits; DNA fluorescent intercalator displacement, fluorescence; inhibition, % at 7.9 µM; in the data active means inhibition above about 37%;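 further: higher means more displacement of ethidium bromide from the DNA hairpin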
DNA FID DR: DNA intercalator displacement in dose response. shares compounds with NS3 helicase inh. AID 2172. fluorescent intercalator displacement from DNA, fluorescence. 120 tested, under 10 active. IC50, µM; call rule not given here
Each line names hits and unclear results; the compound was inactive in the other large screens (follow-up assays come after a bar, where shown). The list is not random: actives were taken first. Their share in the collection is about 1.4%.

COc1cccc(C(N)=O)c1OC(=O)Cc1ccccc1F	NS3 helicase inh 40 | NS3 hel confirm inactive | DNA FID counter inactive
Cc1ccccc1N1C(S)=C(C#N)C(=O)NC1c1cccs1 (centres undefined)	NS3 helicase inh 67 | NS3 hel confirm inactive | DNA FID counter inactive
O=C(O)c1ccc(-c2ccco2)n1Cc1ccccc1	NS3 helicase inh 45.3 | NS3 hel confirm inactive | DNA FID counter inactive
Nc1ccc2nc(SCC(=O)Nc3ccc(N4CCOCC4)c(Cl)c3)sc2c1	none
Fc1ccc(Nc2nc(N3CCOCC3)nc(N3CCOCC3)n2)cc1Cl	none
CCc1nnc(NS(=O)(=O)c2ccc(NC(=S)NC(=O)c3ccc(OC)cc3)cc2)s1	NS3 helicase inh 37 | NS3 hel confirm 52 | DNA FID counter inactive
CC1(C)Oc2cc(N)c([N+](=O)[O-])cc2O1	NS3 helicase inh 54 | NS3 hel confirm inactive | DNA FID counter inactive
CS(=O)(=O)c1nsc2nc(=O)c(/C=C3\C=Nc4ccccc43)c(N)n12	none
COC/C=C/C1=CC2=CC(=O)C(C)(OC(=O)c3cnc4ccccc4n3)C(=O)C2=CN1C1CCCCC1 (centres undefined)	NS3 helicase inh 38.0 | NS3 hel confirm inactive | DNA FID counter inactive
Fc1cccc(Cl)c1C1Nc2cccc3cccc(c23)N1	NS3 helicase inh 45 | NS3 hel confirm inactive | DNA FID counter inactive
Oc1ccc(Br)cc1C=Nc1ccc2c3c(cccc13)CC2	NS3 helicase inh 48 | NS3 hel confirm inactive | DNA FID counter inactive
C=COC(=O)CSc1nc(-c2cccs2)ccc1C#N	NS3 helicase inh 47.5 | NS3 hel confirm inactive | DNA FID counter inactive
Cc1cccc(OCC(=O)N/N=C/C=C/c2ccco2)c1	NS3 helicase inh 43 | NS3 hel confirm inactive | DNA FID counter inactive
Cc1cc(C)c(NS(=O)(=O)c2c(C(=O)N3CCOCC3)c(C)n(C)c2C)c(C)c1	none
N#CC1=C(N)Oc2c(O)cc3ccccc3c2C1c1ccsc1 (centres undefined)	NS3 helicase inh 38 | NS3 hel confirm inactive | DNA FID counter inactive
CCS(=O)(=O)Nc1cc2c3c(c1)CCN3C(=O)CC2	none
O=C(Nc1ccccc1)C1=C(O)CC(c2ccco2)CC1=Nc1ccccc1 (centres undefined)	none
COc1cc(OC)c(OC)cc1CNCCSc1nnnn1C	none
CCOc1ccc(CNc2ccc(N3CCN(Cc4ccccc4)CC3)cc2)cc1	none
COc1ccc(CNS(=O)(=O)c2ccccc2Br)cc1	none (no result: NS3 helicase inh)
CCCOC(=O)/C(=C\c1ccc([N+](=O)[O-])o1)NC(=O)c1ccccc1	NS3 helicase inh 38 | NS3 hel confirm inactive | DNA FID counter inactive
CCc1nnc(NS(=O)(=O)c2ccc(NC(=S)NC(=O)c3ccc(OC)c(OC)c3)cc2)s1	none
Cc1ccc(NS(=O)(=O)c2ccc3c(c2)CCN3C(=O)CCC(=O)O)cc1Cl	NS3 helicase inh 48 | NS3 hel confirm inactive | DNA FID counter inactive
COc1ccccc1-c1nnc(NC(=O)c2ccc(S(=O)(=O)N3CCCC3)cc2)o1	NS3 helicase inh 53 | NS3 hel confirm inactive | DNA FID counter inactive
CC(=O)c1sc2nc(CSc3nnnn3-c3ccccc3)[nH]c(=O)c2c1C	NS3 helicase inh 36 | NS3 hel confirm inactive | DNA FID counter inactive
Cn1c(C(=O)OCC(=O)NCc2cccs2)cc2sccc21	none
CC(=O)OCC(=O)Nc1c(C)cccc1C	none
COc1ccc(-c2ccc(CCC(=O)O)n2-c2ccccc2O)cc1	NS3 helicase inh 45 | NS3 hel confirm inactive | DNA FID counter inactive
O=C(Cn1c(=O)c2sccc2n(Cc2cccc([N+](=O)[O-])c2)c1=O)NCCc1ccccc1	NS3 helicase inh 44 | NS3 hel confirm inactive | DNA FID counter inactive
CC1(C)CN(c2cccc(-c3ccnc4ncnn34)c2)C1=O	none
Cc1onc(C(=O)NCc2cccs2)c1[N+](=O)[O-]	none
CC(C)(Oc1ccc(Cl)cc1)C(=O)N1CCC(C(N)=O)CC1	none
COC(=O)c1ccc(Cn2nnc3c(=O)[nH]c(C4CCCN(S(=O)(=O)c5cccc(Cl)c5)C4)nc32)cc1 (centres undefined)	NS3 helicase inh 38 | NS3 hel confirm inactive | DNA FID counter inactive
Clc1ccc(C2Nc3cccc4cccc(c34)N2)cc1Cl	NS3 helicase inh 58.7 | NS3 hel confirm inactive | DNA FID counter inactive
CCCOC(=O)/C(=C\C=C\c1ccco1)NC(=O)c1ccccc1	NS3 helicase inh 40, Fh CTSL1 inh 26 | NS3 hel confirm inactive | DNA FID counter inactive
Cc1nn(-c2ccc(F)cc2)c2sc(C(=O)N3CCCCCC3)cc12	none
Clc1cccc(C2Nc3cccc4cccc(c34)N2)c1	NS3 helicase inh 54.6 | NS3 hel confirm inactive | DNA FID counter inactive
NC(=O)Cn1c(=O)n(Cc2ccco2)c(=O)c2c3c(sc21)CCCCC3	NS3 helicase inh 38.7 | NS3 hel confirm inactive | DNA FID counter inactive
COc1ccccc1COc1ccc2c(C)c(CC(=O)O)c(=O)oc2c1C	NS3 helicase inh 48.4 | NS3 hel confirm inactive | DNA FID counter inactive
S=c1[nH]nc(-c2ccco2)n1/N=C/c1cccc(Cl)c1Cl	NS3 helicase inh 44 | NS3 hel confirm inactive | DNA FID counter inactive
COc1ccccc1NC(=O)c1ccc(S(=O)(=O)N(C)C)cc1	none
CC1CCN(CC(=O)Nc2ccccc2Sc2ccccc2)CC1	none
Cc1scc(C(=O)N/N=C/c2ccc([N+](=O)[O-])o2)c1C	NS3 helicase inh 43 | NS3 hel confirm inactive | DNA FID counter inactive
COCCNc1cc(N)c([N+](=O)[O-])cc1[N+](=O)[O-]	none
CCOc1ccc(CN2C(=O)c3ccccc3C2C(=O)NC(C)CC)cc1OC (centres undefined)	none
COc1cccc(N/N=C/c2cccc(Br)c2O)c1	none
C=CCSC1=N/C(=C\c2cc(OC)c3c(c2)OCO3)C(=O)S1	none
CC1CN(C2CCCCC2)c2nc3c(c(=O)[nH]c(=O)n3C)n2C1 (centres undefined)	none
Cc1ccc(C2=NC(=O)/C(=C/c3cc(O)c(O)c(Br)c3)S2)cc1	NS3 helicase inh 53 (no result: ZTA counter, EBNA-1 inhibitor, Fh CTSL1 inh) | NS3 hel confirm inactive | DNA FID counter inactive
NS(=O)(=O)c1ccc(N/C=C\C(=O)c2ccc(F)cc2)cc1	none
Cc1ccccc1NC(=O)c1sc2nc3c(c(-c4ccco4)c2c1N)CCCC3	NS3 helicase inh 44.0 | NS3 hel confirm inactive | DNA FID counter inactive

Screening results as filed in PubChem BioAssay.
